For 14 compounds, IC50 results are on record in ChEMBL document CHEMBL1134850, “Biphenyl derivatives as novel dual NK(1)/NK(2)-receptor antagonists” (Bioorg Med Chem Lett, 2002).

One experiment addresses T1, Substance-K receptor (Homo sapiens, UniProt P21452).
T1 sequence (P21452 whole entry): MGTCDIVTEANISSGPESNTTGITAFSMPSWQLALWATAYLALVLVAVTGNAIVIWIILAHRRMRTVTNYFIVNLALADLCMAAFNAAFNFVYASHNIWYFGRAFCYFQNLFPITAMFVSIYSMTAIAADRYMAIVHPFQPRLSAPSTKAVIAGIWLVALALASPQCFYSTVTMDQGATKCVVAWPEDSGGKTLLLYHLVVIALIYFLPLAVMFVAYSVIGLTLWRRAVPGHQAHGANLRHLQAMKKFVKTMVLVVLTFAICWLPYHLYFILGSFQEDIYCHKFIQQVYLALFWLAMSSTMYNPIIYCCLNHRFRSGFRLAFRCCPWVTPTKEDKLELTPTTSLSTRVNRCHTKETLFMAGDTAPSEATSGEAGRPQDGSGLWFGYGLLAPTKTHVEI
The experiment in a line: Binding affinity by measuring the inhibition of 125 I-NKA binding to transfected CHO cells expressing human recombinant Tachykinin receptor 2. The experiment is classed as cell-based. The procedure, abridged:
(§1)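 Whole hNK2-transfected CHO cells (3 × 10⁵ per well) incubated 20 min at room temperature in 20 mM HEPES pH 7.4 with 2 mM MnSO₄ and 6 mM MgCl₂, 0.05 nM ¹²⁵I-NKA and varying test concentrations. Nonspecific binding defined with 50 nM NKA. Free ligand removed by rapid filtration, four ice-cold Tricine washes, filter-bound radioactivity by scintillation counting; triplicate samples.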
The IC50 is the point on the concentration scale where inhibition reaches its midpoint. As to `Cc1ccc(-c2ccc(C(=O)N[C@@H]3CCCCNC3=O)cc2N(C)C(=O)c2cc(C(F)(F)F)cc(C(F)(F)F)c2)cc1`, the concentration for half-maximal inhibition (IC50) was 181 nM.
Regarding `CN(C(=O)c1cc(C(F)(F)F)cc(C(F)(F)F)c1)c1cc(C(=O)N[C@@H]2CCCCNC2=O)ccc1-c1ccc(Cl)c(Cl)c1`, the concentration for half-maximal inhibition (IC50) worked out at 43 nM.
For the compound `CN(C(=O)c1cc(C(F)(F)F)cc(C(F)(F)F)c1)c1cc(C(=O)N[C@@H]2CCCCNC2=O)ccc1-c1ccc(F)cc1`, the IC50 was determined as 28 nM.
As for `CN(C(=O)c1cc(C(F)(F)F)cc(C(F)(F)F)c1)c1cc(C(=O)N[C@@H]2CCCCNC2=O)ccc1-c1ccc(Cl)cc1`, the IC50 came to 70 nM.
Consider `CN(C(=O)c1ccccc1)c1cc(C(=O)NC2CCCCC2)ccc1-c1ccc(F)cc1`, for which the IC50 was greater than 1000 nM.
On the same count and under the same terms, then `CN(C(=O)c1cc(C(F)(F)F)cc(C(F)(F)F)c1)c1cc(C(=O)NC2CCCCNC2=O)ccc1-c1ccccc1` (centres undefined), with 560 nM; and `CN(C(=O)c1cc(C(F)(F)F)cc(C(F)(F)F)c1)c1cc(C(=O)NC2CCCCC2)ccc1-c1ccc(F)cc1`, with 168 nM.

Another experiment addresses T1, Substance-K receptor. The experiment in a line: Binding affinity was determined by measuring the inhibition of 125 I-NKA binding to transfected CHO cells expressing human recombinant Tachykinin receptor 2. The experiment is classed as cell-based. The procedure, abridged: as §1
For `COc1cc(C(=O)N(C)c2cc(C(=O)N[C@@H]3CCCCNC3=O)ccc2-c2ccc(Cl)cc2)cc(OC)c1OC`, the concentration for half-maximal inhibition (IC50) is 162 nM.
Consider `COc1cc(C(=O)Nc2cc(C(=O)NC3CCCCNC3=O)ccc2-c2ccc(Cl)cc2)cc(OC)c1OC` (centres undefined), for which the IC50 is greater than 1000 nM.
For `CN(C)C(=O)c1ccc(-c2ccc(Cl)cc2)c(N(C)C(=O)c2cc(C(F)(F)F)cc(C(F)(F)F)c2)c1`, the IC50 came to 500 nM.
On the same count and under the same terms, the figure for `COc1cc(C(=O)Nc2cc(C(=O)NC3CCCCC3)ccc2-c2ccc(Cl)cc2)cc(OC)c1OC` is 30 nM.
With `CN(O)C(=O)c1ccc(-c2ccc(Cl)cc2)c(N(C)C(=O)c2cc(C(F)(F)F)cc(C(F)(F)F)c2)c1`, the IC50 is greater than 1000 nM.
For the compound `CN(C)CCCNC(=O)c1ccc(-c2ccc(Cl)cc2)c(N(C)C(=O)c2cc(C(F)(F)F)cc(C(F)(F)F)c2)c1`, the IC50 came to 108 nM.
On the same count and under the same terms, the figure for `CN(C(=O)c1cc(C(F)(F)F)cc(C(F)(F)F)c1)c1cc(C(=O)NC2CCCCC2)ccc1-c1ccc(Cl)cc1` is 51 nM.
